pEC50, pIC50: −log10 of the molar value.
Assays:
Plasmodium falciparum = assay: Antimalarial activity against Plasmodium falciparum; assay type: functional, organism-based
Method in brief: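 P. falciparum K1 (multidrug-resistant), asexual erythrocytic stage kept in continuous in vitro culture; microculture radioisotope method after Desjardins. EC50 is the concentration giving 50% reduction in parasite growth, measured as [3H]hypoxanthine uptake. Artemisinin and dihydroartemisinin served as standards.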

[1] = Cytotoxicity against KB cells.; assay type: functional, cell-based; details: Homo sapiens
Method in brief: (§1)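 Colorimetric cytotoxicity assay after Skehan on KB, BC and vero cell lines. Maximum concentration tested 130 µM. Ellipticine was the positive control. IC50 is reported in µM.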

BC [2] = assay: Cytotoxicity against BC cells; assay type: functional, cell-based; details: Homo sapiens; method in brief: as §1
Vero = assay: Cytotoxicity against vero cells.; assay type: functional, cell-based; details: Chlorocebus sabaeus; method in brief: as §1
[3] = Therapeutic index (TI) determined as IC50 of vero cells to that of EC50; assay type: cell-based; details: plasmodium falciparum, read-out: TI
BC [4] = assay: Cytotoxicity against BC cells.; assay type: functional, cell-based; details: Homo sapiens; method in brief: as §1
KB = assay: Cytotoxicity against KB cells; assay type: functional, cell-based; details: Homo sapiens; method in brief: as §1

Compound | pEC50 (Plasmodium falciparum) | pIC50 [1] | IA (BC [2]) | pIC50 (Vero) | selectivity ratio [3] | pIC50 (BC [4]) | IA (KB)
CCCC[C@@H]1C(=O)O[C@@H]2O[C@]3(C)CC[C@H]4[C@H](C)CC[C@@H]1[C@@]24OO3 | 7.86 | 4.27 | Cytotoxic | < 3.89 | > 9.4 | – | –
C[C@@H]1CC[C@H]2[C@H](Cc3cccc(F)c3)C(=O)O[C@@H]3O[C@]4(C)CC[C@@H]1[C@]32OO4 | 7.74 | 4.36 | – | < 3.89 | 7.1 | 4.39 | –
CCN(CC)C(=S)SC(CC1C(=O)O[C@@H]2O[C@]3(C)CC[C@H]4[C@H](C)CC[C@@H]1C24OO3)SC(=S)N(CC)CC (some centres not stated) | 8.72 | 5.60 | – | 5.18 | 3.5 | 5.62 | –
C[C@@H]1CC[C@H]2[C@H](CCCCc3ccccc3)C(=O)O[C@@H]3O[C@]4(C)CC[C@@H]1[C@]32OO4 | 7.99 | 5.28 | – | 4.89 | 1.3 | 5.30 | –
CCC[C@H]1C(=O)O[C@@H]2O[C@]3(C)CC[C@H]4[C@H](C)CC[C@@H]1[C@@]24OO3 | 8.20 | – | Cytotoxic | < 3.89 | > 2.1 | – | Cytotoxic
CCCCCC[C@H]1C(=O)O[C@@H]2O[C@]3(C)CC[C@H]4[C@H](C)CC[C@@H]1[C@@]24OO3 | 7.89 | 5.21 | – | 4.80 | 1.2 | 5.24 | –
CC1CCC2C(CC3(CCCCc4ccccc4)C(=O)OC4OC5(C)CCC6C(C)CCC3C46OO5)C(=O)OC3OC4(C)CCC1C32OO4 (configuration not stated) | 8.47 | 5.24 | – | 5.62 | 7.1 | 5.92 | –
CC1CCC2C(CCCCCCCC3(CC4C(=O)OC5OC6(C)CCC7C(C)CCC4C57OO6)C(=O)OC4OC5(C)CCC6C(C)CCC3C46OO5)C(=O)OC3OC4(C)CCC1C32OO4 (configuration not stated) | 8.51 | 5.55 | – | 5.00 | – | 5.70 | –
C[C@@H]1CC[C@H]2[C@@H](Cc3ccc(F)cc3)C(=O)O[C@@H]3O[C@]4(C)CC[C@@H]1[C@]32OO4 | 8.17 | – | Cytotoxic | < 3.89 | 1.9 | – | Cytotoxic
CCCC1(CC2C(=O)OC3OC4(C)CCC5C(C)CCC2C35OO4)C(=O)OC2OC3(C)CCC4C(C)CCC1C24OO3 (configuration not stated) | 8.36 | – | Cytotoxic | < 3.89 | > 3 | – | Cytotoxic
C[C@@H]1CC[C@H]2C(C[C@]3(C)C(=O)O[C@@H]4O[C@]5(C)CC[C@H]6[C@H](C)CC[C@@H]3[C@@]46OO5)C(=O)O[C@@H]3O[C@]4(C)CC[C@@H]1C32OO4 (some centres not stated) | 9.00 | 4.64 | – | 4.05 | 8.9 | 4.89 | –
CCC[C@@H]1C(=O)O[C@@H]2O[C@]3(C)CC[C@H]4[C@H](C)CC[C@@H]1[C@@]24OO3 | 7.96 | – | Cytotoxic | < 3.89 | > 1.2 | – | Cytotoxic
CCCCCC[C@@H]1C(=O)O[C@@H]2O[C@]3(C)CC[C@H]4[C@H](C)CC[C@@H]1[C@@]24OO3 | 7.86 | 5.21 | – | 4.85 | 1 | 5.21 | –
C[C@@H]1CCC2[C@H](CCCCCC[C@@H]3C(=O)O[C@@H]4O[C@@]5(C)CC[C@H]6[C@H](C)CCC3[C@@]46OO5)C(=O)O[C@@H]3O[C@]4(C)CC[C@@H]1C23OO4 (some centres not stated) | 8.85 | 5.64 | – | 5.00 | 7.1 | 5.80 | –
CC1CCC2C(CC3(Cc4ccc(F)cc4)C(=O)OC4OC5(C)CCC6C(C)CCC3C46OO5)C(=O)OC3OC4(C)CCC1C32OO4 (configuration not stated) | 8.64 | 5.11 | – | 5.96 | 4.8 | 5.13 | –
CC1CCC2C(CSCCCSCC3C(=O)OC4OC5(C)CCC6C(C)CCC3C46OO5)C(=O)OC3OC4(C)CCC1C32OO4 (configuration not stated) | 7.89 | – | – | – | – | – | –
CC1CCC2C(CCCCCCC3(CC4C(=O)OC5OC6(C)CCC7C(C)CCC4C57OO6)C(=O)OC4OC5(C)CCC6C(C)CCC3C46OO5)C(=O)OC3OC4(C)CCC1C32OO4 (configuration not stated) | 8.62 | 5.77 | – | 5.18 | 2.8 | 5.92 | –
CC1CCC2C(CSCCSCC3C(=O)OC4OC5(C)CCC6C(C)CCC3C46OO5)C(=O)OC3OC4(C)CCC1C32OO4 (configuration not stated) | 8.13 | – | – | – | – | – | –
CC1CCC2C(CC3(CCCCCCC4(CC5C(=O)OC6OC7(C)CCC8C(C)CCC5C68OO7)C(=O)OC5OC6(C)CCC7C(C)CCC4C57OO6)C(=O)OC4OC5(C)CCC6C(C)CCC3C46OO5)C(=O)OC3OC4(C)CCC1C32OO4 (configuration not stated) | 8.24 | 5.70 | – | 5.04 | 1.6 | 5.55 | –
C[C@@H]1CCC2[C@H](CCCCCC[C@H]3C(=O)O[C@@H]4O[C@@]5(C)CC[C@H]6[C@H](C)CCC3[C@@]46OO5)C(=O)O[C@@H]3O[C@]4(C)CC[C@@H]1C23OO4 (some centres not stated) | 7.98 | 5.74 | – | 5.00 | 9.5 | 5.80 | –
C[C@@H]1CC[C@H]2[C@H](CCCCCCC[C@@H]3C(=O)O[C@@H]4O[C@@]5(C)CC[C@H]6[C@H](C)CC[C@@H]3[C@@]46OO5)C(=O)O[C@@H]3O[C@@]4(C)CC[C@@H]1[C@]32OO4 | 8.96 | 5.96 | – | 5.31 | – | 5.96 | –
C[C@@H]1CC[C@H]2[C@@H](CCCCc3ccccc3)C(=O)O[C@@H]3O[C@]4(C)CC[C@@H]1[C@]32OO4 | 8.08 | 4.96 | – | 4.80 | 1.9 | 4.85 | –
CCCCCC1(CC2C(=O)OC3OC4(C)CCC5C(C)CCC2C35OO4)C(=O)OC2OC3(C)CCC4C(C)CCC1C24OO3 (configuration not stated) | 8.41 | 4.64 | – | 4.20 | 1.6 | 4.44 | –
CCCCC[C@@H]1C(=O)O[C@@H]2O[C@]3(C)CC[C@H]4[C@H](C)CC[C@@H]1[C@@]24OO3 | 7.93 | 4.96 | – | 4.72 | 1.6 | 4.96 | –
CC1CCC2C(CSCCCCSCC3C(=O)OC4OC5(C)CCC6C(C)CCC3C46OO5)C(=O)OC3OC4(C)CCC1C32OO4 (configuration not stated) | 8.24 | – | – | – | – | – | –
C[C@@H]1CC[C@H]2[C@H](Cc3ccc(F)cc3)C(=O)O[C@@H]3O[C@]4(C)CC[C@@H]1[C@]32OO4 | 7.89 | 4.46 | – | 3.92 | 9.3 | 4.39 | –
CC1CCC2C(CC3(Cc4cccc(F)c4)C(=O)OC4OC5(C)CCC6C(C)CCC3C46OO5)C(=O)OC3OC4(C)CCC1C32OO4 (configuration not stated) | 8.68 | 5.40 | – | 5.26 | 2.6 | 5.46 | –
CC1CCC2C(CSCCCCCSCC3C(=O)OC4OC5(C)CCC6C(C)CCC3C46OO5)C(=O)OC3OC4(C)CCC1C32OO4 (configuration not stated) | 7.92 | – | – | – | – | – | –
C[C@@H]1CC[C@H]2[C@H](CCCCCCC[C@H]3C(=O)O[C@@H]4O[C@@]5(C)CC[C@H]6[C@H](C)CC[C@@H]3[C@@]46OO5)C(=O)O[C@@H]3O[C@@]4(C)CC[C@@H]1[C@]32OO4 | 9.04 | 6.12 | – | 5.55 | 3.1 | 6.44 | –
CC1CCC2C(CC3(CCCCCCCC4(CC5C(=O)OC6OC7(C)CCC8C(C)CCC5C68OO7)C(=O)OC5OC6(C)CCC7C(C)CCC4C57OO6)C(=O)OC4OC5(C)CCC6C(C)CCC3C46OO5)C(=O)OC3OC4(C)CCC1C32OO4 (configuration not stated) | < 7.70 | 5.27 | – | < 4.38 | > 2.1 | 5.02 | –
